ChEMBL document CHEMBL1147105, “In vitro and in vivo activities of PD 0305970 and PD 0326448, new bacterial gyrase/topoisomerase inhibitors with potent antibacterial activities versus multidrug-resistant gram-positive and fastidious organism groups” (2007)

Assays:
Enterococcus faecalis [1] = experiment: Antibacterial activity against VanB-resistant Enterococcus faecalis; assay type: functional
In short: (§1)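 Broth microdilution MIC per CLSI guidelines, incubated at 35°C. Cation-adjusted Mueller-Hinton broth for nonfastidious organisms and staphylococci. Streptococci tested in the same broth with 3% lysed horse blood. Anaerobes tested in supplemented Brucella broth inside an anaerobe chamber (5% CO2, 5% H2, 90% N2), read after 48 h. Strains were mainly recent clinical isolates with confirmed identity.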

Enterococcus faecium [2] = experiment: Antibacterial activity against Enterococcus faecium; assay type: functional; in short: as §1
Enterococcus faecium [3] = experiment: Antibacterial activity against VanB-resistant Enterococcus faecium; assay type: functional; in short: as §1
[4] = test system: Enterococcus casseliflavus; experiment: Antibacterial activity against Enterococcus casseliflavus; assay type: functional
Enterococcus gallinarum = experiment: Antibacterial activity against Enterococcus gallinarum; assay type: functional
Corynebacterium jeikeium = experiment: Antibacterial activity against Corynebacterium jeikeium; assay type: functional
In short: (§2)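 Broth microdilution MIC following CLSI guidelines, in cation-adjusted Mueller-Hinton broth containing 3% lysed horse blood, incubated at 35°C. Clinical isolates with identity confirmed. Reported as MIC range, MIC50 and MIC90.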

Corynebacterium sp. = experiment: Antibacterial activity against Corynebacterium sp.; assay type: functional; in short: as §2
Haemophilus influenzae = experiment: Antibacterial activity against beta-lactamase negative Haemophilus influenzae; assay type: functional
In short: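 Broth microdilution MIC following CLSI guidelines, in Haemophilus test medium at 35°C.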

Legionella pneumophila = experiment: Antibacterial activity against Legionella pneumophila; assay type: functional
In short: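 Broth microdilution MIC per CLSI guidelines, run in buffered yeast extract α-ketoglutarate broth at 35°C and read after 48 h.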

Moraxella catarrhalis = experiment: Antibacterial activity against beta-lactamase positive Moraxella catarrhalis; assay type: functional
Citrobacter koseri = experiment: Antibacterial activity against Citrobacter diversus; assay type: functional
In short: (§3)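 Broth microdilution MIC following CLSI guidelines, in cation-adjusted Mueller-Hinton broth, incubated at 35°C. Recent clinical isolates and reference strains, with identity confirmed by automated and standard microbiological methods. Results reported as MIC range, MIC50 and MIC90.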

Citrobacter freundii = experiment: Antibacterial activity against Citrobacter freundii; assay type: functional; in short: as §3
Escherichia coli = experiment: Antibacterial activity against Escherichia coli; assay type: functional; in short: as §3
Klebsiella pneumoniae = experiment: Antibacterial activity against Klebsiella pneumoniae; assay type: functional; in short: as §3
Salmonella typhimurium = experiment: Antibacterial activity against Salmonella enterica serovar Typhimurium; assay type: functional, Salmonella enterica subsp. enterica serovar Typhimurium; in short: as §3
Shigella sonnei = experiment: Antibacterial activity against Shigella sonnei; assay type: functional; in short: as §3
Serratia marcescens = experiment: Antibacterial activity against Serratia marcescens; assay type: functional; in short: as §3
Acinetobacter sp. = experiment: Antibacterial activity against Acinetobacter sp.; assay type: functional; in short: as §3
Burkholderia cepacia = experiment: Antibacterial activity against Burkholderia cepacia; assay type: functional; in short: as §3
Pseudomonas aeruginosa = experiment: Antibacterial activity against Pseudomonas aeruginosa; assay type: functional; in short: as §3
[5] = test system: Stenotrophomonas maltophilia; experiment: Antibacterial activity against Stenotrophomonas maltophilia; assay type: functional; in short: as §3
Actinomyces sp. = experiment: Antibacterial activity against Actinomyces sp.; assay type: functional
Fusobacterium sp. = experiment: Antibacterial activity against Fusobacterium sp.; assay type: functional
In short: (§4)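 Anaerobic broth microdilution MIC following CLSI guidelines, in supplemented Brucella broth. Run in an anaerobe chamber under 5% CO2, 5% H2 and 90% N2 at 35°C, and read after 48 h. Reported as MIC range, MIC50 and MIC90.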

[6] = test system: Peptostreptococcus anaerobius; experiment: Antibacterial activity against Peptostreptococcus anaerobius; assay type: functional; in short: as §4
Finegoldia magna = experiment: Antibacterial activity against Peptostreptococcus magnus; assay type: functional; in short: as §4
Streptococcus pyogenes = experiment: Antibacterial activity against Streptococcus pyogenes; assay type: functional
In short: (§5)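 Broth microdilution MIC following CLSI guidelines, in cation-adjusted Mueller-Hinton broth with 3% lysed horse blood. Plates incubated at 35°C. Clinical isolates and reference strains, with identity confirmed by standard microbiological methods.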

Clostridium perfringens = experiment: Antibacterial activity against Clostridium perfringens; assay type: functional; in short: as §1
Fusobacterium nucleatum = experiment: Antibacterial activity against Fusobacterium nucleatum; assay type: functional; in short: as §4
Clostridioides difficile = experiment: Antibacterial activity against Clostridium difficile; assay type: functional; in short: as §4
[7] = test system: Bacteroides thetaiotaomicron; experiment: Antibacterial activity against Bacteroides thetaiotaomicron; assay type: functional; in short: as §4
Bacteroides fragilis = experiment: Antibacterial activity against Bacteroides fragilis; assay type: functional; in short: as §4
Staphylococcus aureus [8] = experiment: Antibacterial activity against oxacillin-resistant Staphylococcus aureus; assay type: functional; in short: as §1
Staphylococcus aureus [9] = experiment: Antibacterial activity against vancomycin-intermediate Staphylococcus aureus; assay type: functional; in short: as §1
[10] = test system: Staphylococcus epidermidis; experiment: Antibacterial activity against oxacillin-resistant Staphylococcus epidermidis; assay type: functional; in short: as §1
[11] = test system: Staphylococcus haemolyticus; experiment: Antibacterial activity against Staphylococcus haemolyticus; assay type: functional; in short: as §2
Staphylococcus warneri = experiment: Antibacterial activity against Staphylococcus warneri; assay type: functional; in short: as §3
Alloiococcus otitis = experiment: Antibacterial activity against Alloiococcus otitidis; assay type: functional
In short: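 MIC by broth microdilution following CLSI guidelines, in cation-adjusted Mueller-Hinton broth with 3% lysed horse blood. Incubated at 35°C and read after 48 h. Reported as MIC range, MIC50 and MIC90.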

Streptococcus equinus = experiment: Antibacterial activity against Streptococcus bovis; assay type: functional; in short: as §5
Streptococcus sanguinis = experiment: Antibacterial activity against Streptococcus sanguis; assay type: functional; in short: as §5
Streptococcus pneumoniae [12] = experiment: Antibacterial activity against penicillin-susceptible Streptococcus pneumoniae; assay type: functional; in short: as §1
Streptococcus pneumoniae [13] = experiment: Antibacterial activity against levofloxacin-resistant Streptococcus pneumoniae; assay type: functional; in short: as §1
Enterococcus faecalis [14] = experiment: Antibacterial activity against Enterococcus faecalis; assay type: functional; in short: as §1
Enterococcus faecalis [15] = experiment: Antibacterial activity against VanA-resistant Enterococcus faecalis; assay type: functional; in short: as §1
Prevotella bivia = experiment: Antibacterial activity against Prevotella bivia; assay type: functional; in short: as §4
[16] = test system: Prevotella melaninogenica; experiment: Antibacterial activity against Prevotella melaninogenica; assay type: functional; in short: as §4
Prevotella sp. = experiment: Antibacterial activity against Prevotella sp.; assay type: functional; in short: as §4
Streptococcus mitis = experiment: Antibacterial activity against Streptococcus mitis; assay type: functional; in short: as §5
Streptococcus viridans = experiment: Antibacterial activity against Streptococcus viridans; assay type: functional; in short: as §5
Salmonella enteritidis = experiment: Antibacterial activity against Salmonella enterica serovar Enteritidis; assay type: functional, Salmonella enterica subsp. enterica serovar Enteritidis; in short: as §3

Cc1c(N2CC[C@@H]([C@H](C)N)C2)c(F)cc2c(=O)n(N)c(=O)n(C3CC3)c12
16 µg/mL: MIC90 (Citrobacter freundii) | MIC90 (Serratia marcescens) | MIC90 [7]
0.06 µg/mL: MIC (Fusobacterium sp.) | MIC (Fusobacterium nucleatum) | MIC (Staphylococcus warneri) | MIC90 (Streptococcus pneumoniae [13])
0.03 µg/mL: MIC [6] | MIC (Finegoldia magna) | MIC50 (Streptococcus pyogenes) | MIC90 (Streptococcus pyogenes) | MIC50 (Streptococcus equinus) | MIC90 (Streptococcus equinus) | MIC50 (Streptococcus sanguinis) | MIC90 (Streptococcus sanguinis) | MIC50 (Streptococcus pneumoniae [12]) | MIC90 (Streptococcus pneumoniae [12]) | MIC50 (Streptococcus pneumoniae [13]) | MIC50 (Streptococcus mitis) | MIC90 (Streptococcus mitis) | MIC50 (Streptococcus viridans) | MIC90 (Streptococcus viridans)
0.5 µg/mL: MIC (Enterococcus faecium [3]) | MIC90 (Moraxella catarrhalis) | MIC50 (Salmonella typhimurium) | MIC50 (Shigella sonnei) | MIC (Actinomyces sp.) | MIC50 (Clostridium perfringens) | MIC50 (Clostridioides difficile) | MIC90 [11] | MIC50 (Salmonella enteritidis)
64 µg/mL: MIC90 (Burkholderia cepacia) | MIC90 [5]
1 µg/mL: MIC50 (Enterococcus faecium [2]) | MIC50 (Citrobacter koseri) | MIC50 (Escherichia coli) | MIC90 (Salmonella typhimurium) | MIC90 (Shigella sonnei) | MIC50 (Acinetobacter sp.) | MIC90 (Prevotella bivia) | MIC90 [16] | MIC90 (Prevotella sp.) | MIC90 (Salmonella enteritidis)
0.008 µg/mL: MIC90 (Alloiococcus otitis)
4 µg/mL: MIC90 (Citrobacter koseri) | MIC50 (Citrobacter freundii) | MIC90 (Klebsiella pneumoniae) | MIC50 (Pseudomonas aeruginosa) | MIC50 [7] | MIC90 (Bacteroides fragilis)
0.004 µg/mL: MIC50 (Alloiococcus otitis)
32 µg/mL: MIC50 (Burkholderia cepacia) | MIC90 (Pseudomonas aeruginosa)
0.25 µg/mL: MIC50 (Enterococcus faecalis [1]) | MIC90 (Enterococcus faecalis [1]) | MIC50 [4] | MIC90 [4] | MIC50 (Enterococcus gallinarum) | MIC90 (Enterococcus gallinarum) | MIC50 (Corynebacterium jeikeium) | MIC90 (Corynebacterium jeikeium) | MIC50 (Corynebacterium sp.) | MIC90 (Corynebacterium sp.) | MIC90 (Haemophilus influenzae) | MIC50 (Legionella pneumophila) | MIC90 (Legionella pneumophila) | MIC50 (Moraxella catarrhalis) | MIC90 (Staphylococcus aureus [8]) | MIC90 (Enterococcus faecalis [14]) | MIC50 (Prevotella bivia) | MIC50 [16] | MIC50 (Prevotella sp.)
8 µg/mL: MIC90 (Acinetobacter sp.) | MIC50 [5]
2 µg/mL: MIC90 (Enterococcus faecium [2]) | MIC90 (Escherichia coli) | MIC50 (Klebsiella pneumoniae) | MIC50 (Serratia marcescens) | MIC90 (Clostridium perfringens) | MIC90 (Clostridioides difficile) | MIC50 (Bacteroides fragilis)
0.125 µg/mL: MIC50 (Haemophilus influenzae) | MIC50 (Staphylococcus aureus [8]) | MIC (Staphylococcus aureus [9]) | MIC50 [10] | MIC90 [10] | MIC50 [11] | MIC50 (Enterococcus faecalis [14]) | MIC (Enterococcus faecalis [15])

C[C@H]1NCc2cc(-c3ccc4c(=O)c(C(=O)O)cn(C5CC5)c4c3OC(F)F)ccc21 [GARENOXACIN]
0.03 µg/mL: MIC90 (Haemophilus influenzae) | MIC50 (Salmonella typhimurium) | MIC50 (Shigella sonnei) | MIC (Staphylococcus warneri) | MIC50 (Salmonella enteritidis)
1 µg/mL: MIC50 (Citrobacter freundii) | MIC90 (Escherichia coli) | MIC90 (Klebsiella pneumoniae) | MIC50 (Serratia marcescens) | MIC90 (Clostridium perfringens) | MIC90 (Clostridioides difficile) | MIC (Staphylococcus aureus [9]) | MIC50 (Streptococcus pneumoniae [13]) | MIC90 (Prevotella bivia) | MIC90 [16] | MIC90 (Prevotella sp.)
0.002 µg/mL: MIC50 (Legionella pneumophila)
0.2 µg/mL: MIC90 (Enterococcus gallinarum)
4 µg/mL: MIC (Enterococcus faecium [3]) | MIC50 [5] | MIC90 [7] | MIC90 [11] | MIC90 (Enterococcus faecalis [14])
0.125 µg/mL: MIC50 (Citrobacter koseri) | MIC90 (Salmonella typhimurium) | MIC90 (Shigella sonnei) | MIC50 (Acinetobacter sp.) | MIC (Actinomyces sp.) | MIC (Fusobacterium sp.) | MIC50 (Streptococcus pyogenes) | MIC (Fusobacterium nucleatum) | MIC50 (Streptococcus sanguinis) | MIC50 (Streptococcus pneumoniae [12]) | MIC90 (Streptococcus pneumoniae [12]) | MIC50 (Streptococcus mitis) | MIC50 (Streptococcus viridans) | MIC90 (Salmonella enteritidis)
8 µg/mL: MIC90 (Enterococcus faecalis [1]) | MIC50 (Enterococcus faecium [2]) | MIC90 (Serratia marcescens) | MIC90 [5]
0.5 µg/mL: MIC90 [4] | MIC50 (Clostridium perfringens) | MIC50 (Clostridioides difficile) | MIC50 (Bacteroides fragilis)
> 64 µg/mL: MIC90 (Citrobacter freundii) | MIC90 (Burkholderia cepacia) | MIC90 (Pseudomonas aeruginosa)
64 µg/mL: MIC90 (Corynebacterium sp.)
0.25 µg/mL: MIC50 [4] | MIC50 (Enterococcus gallinarum) | MIC50 (Corynebacterium jeikeium) | MIC90 (Corynebacterium jeikeium) | MIC50 (Corynebacterium sp.) | MIC90 (Citrobacter koseri) | MIC50 (Klebsiella pneumoniae) | MIC90 (Streptococcus pyogenes) | MIC50 (Streptococcus equinus) | MIC90 (Streptococcus equinus) | MIC90 (Streptococcus sanguinis) | MIC50 (Prevotella bivia) | MIC50 [16] | MIC50 (Prevotella sp.) | MIC90 (Streptococcus mitis) | MIC90 (Streptococcus viridans)
2 µg/mL: MIC50 (Enterococcus faecalis [1]) | MIC50 (Pseudomonas aeruginosa) | MIC50 [7] | MIC90 (Bacteroides fragilis) | MIC50 (Staphylococcus aureus [8]) | MIC90 (Staphylococcus aureus [8]) | MIC50 [10] | MIC90 (Streptococcus pneumoniae [13]) | MIC50 (Enterococcus faecalis [14]) | MIC (Enterococcus faecalis [15])
0.008 µg/mL: MIC50 (Haemophilus influenzae) | MIC90 (Legionella pneumophila)
32 µg/mL: MIC90 (Enterococcus faecium [2]) | MIC50 (Burkholderia cepacia) | MIC90 [10]
0.015 µg/mL: MIC [6] | MIC (Finegoldia magna)
≤ 0.001 µg/mL: MIC50 (Alloiococcus otitis) | MIC90 (Alloiococcus otitis)
0.06 µg/mL: MIC50 (Moraxella catarrhalis) | MIC90 (Moraxella catarrhalis) | MIC50 (Escherichia coli) | MIC50 [11]
16 µg/mL: MIC90 (Acinetobacter sp.)
